Experimental data of several laboratories.
CDK2 with cyclin A: Cyclin-dependent kinase 2, with cyclin A (CDK2, Homo sapiens, UniProt P24941)
CDK2: Cyclin-dependent kinase 2 (CDK2, Homo sapiens, UniProt P24941)
CDK2 with cyclin E: Cyclin-dependent kinase 2, with cyclin E (CDK2, Homo sapiens, UniProt P24941)

| SMILES | target | test | setting | measurement | value |
| --- | --- | --- | --- | --- | --- |
| CC(C)[C@H](CO)Nc1nc(Nc2cccc(Cl)c2)c2ncn(C(C)C)c2n1 | CDK2 with cyclin A | cell-free assay | 0.5 µM | remaining signal | 6.91% |
| Cc1c[nH]c2nccc(Oc3c(F)cc(Nc4cc(Cl)nc(N)n4)cc3F)c12 | CDK2 | cell-free assay, competition with immobilised ligand | 0.1 µM | remaining binding | 99% |
| Cn1c2c(c3ccc(Cl)c(Cl)c31)C(C#N)C1(CCCC1)NC2=O (centres unmarked) | CDK2 | thermal stability, DSF | 10 µM | ΔTm | -0.5 °C |
| COc1cc2c(Nc3ccc(Br)cc3F)ncnc2cc1OCC1CCN(C)CC1 | CDK2 with cyclin E | cell-free assay | 0.5 µM | remaining signal | 101% |
| Cc1cc(-n2nc(Cc3cc(F)cc(C(F)(F)F)c3)nc2C)ccc1C(N)=O | CDK2 | cell-free assay, competition with immobilised ligand | 1 µM | remaining binding | 100% |
| Cc1ccc(C(=O)NCc2ccsc2)cc1C#Cc1cn(C(C)C)c2ncnc(N)c12 | CDK2 with cyclin A | enzyme activity, inhibitor | 1 µM | activity vs control | 94% |
| COc1cc(/C=C/C(=O)CC(=O)/C=C/c2ccc(O)c(OC)c2)ccc1O | CDK2 with cyclin A | enzyme activity, inhibitor | 1 µM | activity vs control | 107% |
| Cn1c2c(c3ccccc31)C(C#N)C(C)(C)NC2=O (centres unmarked) | CDK2 | thermal stability, DSF | 10 µM | ΔTm | -0.1 °C |
| FC(F)(F)Oc1cccc(-c2cnc3ccc(-c4ccncc4)nn23)c1 | CDK2 with cyclin A | enzyme activity, inhibitor, radiometric | 5 µM | activity vs control | 10% |
| CCN1CCC2(CC1)NC(=O)c1c(c3ccc(Cl)c(Cl)c3n1C)C2C#N (racemic) | CDK2 | thermal stability, DSF | 10 µM | ΔTm | 0 °C |
| O=C1NC(=O)c2cc(Nc3ccc(F)cc3)c(Nc3ccc(F)cc3)cc21 | CDK2 with cyclin E | cell-free assay | 0.5 µM | remaining signal | 94.3% |
| O=C(Nc1cnn(-c2csc(C(=O)NC3COC3)c2)c1)Nc1c(F)cccc1Cl | CDK2 with cyclin A | enzyme activity, inhibitor | 5 µM | remaining activity | 93.8% |
| C[C@H](NC(=O)c1cnc2n1[C@](C)(Cc1ccc(C#N)cc1)C(=O)N2c1cc(Cl)c(F)c(Cl)c1)C(=O)NC1(c2ccccn2)CC1 | CDK2 | cell-free assay, competition with immobilised ligand | 1 µM | remaining binding | 100% |
| Cc1sc(C(=O)NC2COC2)cc1-n1cc(NC(=O)Nc2c(F)cccc2Cl)cn1 | Cyclin-dependent kinase 2, with cyclin O (CDK2, Homo sapiens, UniProt P24941) | enzyme activity, inhibitor | 10 µM | remaining activity | 105% |
| COc1cc2c(cc1OC)-c1[nH]nc(Nc3cccc(F)c3)c1C2 | CDK2 with cyclin E | cell-free assay | 0.5 µM | remaining signal | 88.6% |
| O=C(Nc1cccnn1)N1CC(C/C=C/c2cncc(Oc3ccc(C(F)(F)F)cn3)n2)C1 | CDK2 | cell-free assay, competition with immobilised ligand | 1 µM | remaining binding | 100% |

| SMILES | target | test | setting | measurement | value |
| --- | --- | --- | --- | --- | --- |
| CN(C)C1CCN(CC#Cc2nn(C3CCCC3)c3nc(NCc4ccccc4)ncc23)C1 (centres unmarked) | CDK2 with cyclin A | enzyme activity, inhibitor, FRET | 1 µM | inhibition | 9% |
| CCC1(CC)NC(=O)c2c(c3ccc(Cl)c(Cl)c3n2C)C1C#N (centres unmarked) | CDK2 | thermal stability, DSF | 10 µM | ΔTm | -0.4 °C |
| N#Cc1c(NC(=O)c2cccc3ccccc23)sc2c1CCCC2 | CDK2 with cyclin A | cell-free assay | 0.5 µM | remaining signal | 100% |
| CC(C)CC(=O)N1CCc2nc(-c3ccc(Br)cc3)nc(N(C)Cc3ccccc3)c2C1 | CDK2 | cell-free assay, competition with immobilised ligand | 0.1 µM | remaining binding | 80% |
| COc1cc(OC)c(C=C2C(O)=Nc3ccccc32)c(OC)c1 | CDK2 with cyclin A | cell-free assay | 0.5 µM | remaining signal | 96.3% |
| CS(=O)(=O)c1cc(C2(NC(=O)c3cncc4c3cnn4-c3ccc(F)cc3)CC2)ccn1 | CDK2 | cell-free assay, competition with immobilised ligand | 1 µM | remaining binding | 94% |
| Cc1ccc(NC(=O)c2ccc(C)c(C(F)(F)F)c2)cc1C#Cc1nn(C2CCC(O)CC2)c2ncnc(N)c12 (centres unmarked) | CDK2 with cyclin A | cell-free assay | 10 µM | remaining signal | 100% |
| O=C1Cc2c([nH]c3ccc(Br)cc23)-c2ccccc2N1 | CDK2 with cyclin E | cell-free assay | 0.5 µM | remaining signal | 51.9% |
| C[C@H](c1ccnc(Nc2nc3ccc(-c4cc(N(C)C)ncn4)cc3[nH]2)c1)N1CCN(C(=O)CC(F)(F)F)CC1 | CDK2 | cell-free assay, competition with immobilised ligand | 0.1 µM | remaining binding | 100% |
| CS(=O)(=O)CCNCc1ccc(-c2ccc3ncnc(Nc4ccc(OCc5cccc(F)c5)c(Cl)c4)c3c2)o1 | CDK2 with cyclin A | cell-free assay | 0.5 µM | remaining signal | 94.5% |
| O=C(N[C@H]1CCCCC/C=C\C2C[C@@]2(C(=O)O)NC(=O)[C@@H]2C[C@@H](Oc3ccncc3)CN2C1=O)OC1CCCC1 (some centres unmarked) | CDK2 | binding, competition with immobilised ligand | 1 µM | remaining binding | 87% |
| CN1CCC2(CC1)NC(=O)c1c(c3ccc(Cl)c(Cl)c3n1C)C2C#N (racemic) | CDK2 | thermal stability, DSF | 10 µM | ΔTm | 0.1 °C |
| O=C(Nc1cnn(-c2csc(C(=O)NC3COC3)c2)c1)Nc1ccccc1Cl | CDK2 with cyclin E | enzyme activity, inhibitor | 5 µM | remaining activity | 99% |
| N#CC1c2c([nH]c3c(Cl)c(Cl)ccc23)C(=O)NC12CCCCC2 (racemic) | CDK2 | thermal stability, DSF | 10 µM | ΔTm | -0.6 °C |
| CC(C)c1ccc(NC(=O)c2cccs2)c(-c2nc3ccccc3[nH]c2=O)c1 | CDK2 with cyclin E | enzyme activity, inhibitor | 1 µM | activity vs control | 98% |
| Cc1cc(NC(=O)c2cccc3cc(-c4cccc5[nH]nc(N)c45)ccc23)ccc1F | CDK2 with cyclin A | enzyme activity, inhibitor | 0.1 µM | activity vs control | 100% |
